Test results from ChEMBL document CHEMBL1141647, “Novel ofloxacin derivatives: synthesis, antimycobacterial and toxicological evaluation” (Bioorg Med Chem Lett, 2008).
Values after ≈ are worked out from the molar mass of the structure shown.

What was measured:
Mus musculus [1] = experiment: Phototoxic effect in UV light irradiated mouse assessed as ear thickness at 140 mg/kg, after 24 hrs relative to control; assay type: ADME, organism-based; parameters: dose 140 mg/kg; settings: in vivo
Procedure, shortened: (§1)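 Mice dosed at 140 mg/kg and exposed to UV immediately after dosing. Irradiation ended at 4 h. Ear thickness (mm) was measured at 0 (pre-dose), 4, 24, 48, 72 and 96 h, left and right ears averaged, mean ± SEM. Comparison was against vehicle controls (0.5% aqueous sodium carboxymethylcellulose, 10 mL/kg) and against the 0 h reading.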

Mus musculus [2] = experiment: Phototoxic effect in UV light irradiated mouse assessed as number of mouse bearing erythema at 140 mg/kg, after 72 hrs relative to control; assay type: ADME, organism-based; parameters: dose 140 mg/kg; settings: in vivo
Procedure, shortened: (§2)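 Mice received 140 mg/kg and were UV-irradiated immediately after dosing, irradiation ending at 4 h. Both ears were scored for erythema at 0, 4, 24, 48, 72 and 96 h, counted as the number of mice with erythema. Vehicle control was 0.5% aqueous sodium carboxymethylcellulose at 10 mL/kg.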

Mus musculus [3] = experiment: Phototoxic effect in UV light irradiated mouse assessed as number of mouse bearing erythema at 140 mg/kg, after 96 hrs relative to control; assay type: ADME, organism-based; parameters: dose 140 mg/kg; settings: in vivo; procedure, shortened: as §2
Mus musculus [4] = experiment: Phototoxic effect in UV light irradiated mouse assessed as number of mouse bearing erythema at 140 mg/kg, after 48 hrs relative to control; assay type: ADME, organism-based; parameters: dose 140 mg/kg; settings: in vivo; procedure, shortened: as §2
[5] = system: Mycolicibacterium smegmatis; experiment: Antimycobacterial activity against Mycobacterium smegmatis ATCC 14468 by agar dilution method; assay type: functional
Procedure, shortened: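 MC² (M. smegmatis) growth inhibition; MIC99 taken as the lowest concentration giving complete inhibition of bacterial growth, in µM.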

DNA gyrase subunit A = DNA gyrase subunit A (Mycolicibacterium smegmatis, UniProt Q59556); experiment: Inhibition of Mycobacterium smegmatis DNA gyrase
Procedure, shortened: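 Inhibition of DNA supercoiling by M. smegmatis (MC²) gyrase, run under standard assay conditions. Varying compound amounts were tested against a fixed amount of enzyme, and IC50 was derived from that series. Relaxed circular DNA served as marker, 5% DMSO as solvent control, and moxifloxacin at 5 µg/mL as positive control.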

Mus musculus [6] = experiment: Phototoxic effect in UV light irradiated mouse assessed as ear thickness at 140 mg/kg, after 72 hrs relative to control; assay type: ADME, organism-based; parameters: dose 140 mg/kg; settings: in vivo; procedure, shortened: as §1
Mus musculus [7] = experiment: Phototoxic effect in UV light irradiated mouse assessed as ear thickness at 140 mg/kg, after 4 hrs relative to control; assay type: ADME, organism-based; parameters: dose 140 mg/kg; settings: in vivo; procedure, shortened: as §1
Mus musculus [8] = experiment: Phototoxic effect in UV light irradiated mouse assessed as number of mouse bearing erythema at 140 mg/kg, after 24 hrs relative to control; assay type: ADME, organism-based; parameters: dose 140 mg/kg; settings: in vivo; procedure, shortened: as §2
Mus musculus [9] = experiment: Phototoxic effect in mouse assessed as number of mouse bearing erythema at 140 mg/kg administered before UV light exposure relative to control; assay type: ADME, organism-based; parameters: dose 140 mg/kg; settings: in vivo; procedure, shortened: as §2
Mus musculus [10] = experiment: Phototoxic effect in mouse assessed as ear thickness at 140 mg/kg administered before UV light exposure relative to control; assay type: ADME, organism-based; parameters: dose 140 mg/kg; settings: in vivo; procedure, shortened: as §1
Mus musculus [11] = experiment: Phototoxic effect in UV light irradiated mouse assessed as ear thickness at 140 mg/kg, after 48 hrs relative to control; assay type: ADME, organism-based; parameters: dose 140 mg/kg; settings: in vivo; procedure, shortened: as §1
[12] = system: Mycobacterium tuberculosis; experiment: Antimycobacterial activity against Mycobacterium tuberculosis H37Rv by agar dilution method; assay type: functional
Procedure, shortened: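 MIC99 was taken as the lowest concentration giving complete inhibition of bacterial growth.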

Mus musculus [13] = experiment: Phototoxic effect in UV light irradiated mouse assessed as ear thickness at 140 mg/kg, after 96 hrs relative to control; assay type: ADME, organism-based; parameters: dose 140 mg/kg; settings: in vivo; procedure, shortened: as §1
Vero = experiment: Cytotoxicity against african green monkey Vero cells after 72 hrs by MTT assay; assay type: cell-based; settings: Chlorocebus sabaeus
Procedure, shortened: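 Vero cells exposed for 72 h; tested up to 62.5 µg/mL. Viability was read as cellular conversion of MTT to formazan, and IC50 was reported in µM.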

[14] = system: Mycobacterium tuberculosis; experiment: Antimycobacterial activity against Mycobacterium tuberculosis ATCC 35801 infected CD1 mouse lungs assessed as viable organisms at 50 mg/kg, ip after 35 days relative to control; assay type: functional; settings: route intraperitoneal
Procedure, shortened: (§3)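 CD-1 mice infected intravenously with M. tuberculosis ATCC 35801; intraperitoneal treatment started 10 days after inoculation and continued for 10 days. At 35 days postinfection, spleens and right lungs were removed aseptically and viable organisms counted (log CFU). Counts were compared with vehicle-treated controls.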

[15] = system: Mycobacterium tuberculosis; experiment: Antimycobacterial activity against Mycobacterium tuberculosis ATCC 35801 infected CD1 mouse spleen assessed as viable organisms at 50 mg/kg, ip after 35 days relative to control; assay type: functional; settings: route intraperitoneal; procedure, shortened: as §3
Mus musculus [16] = experiment: Phototoxic effect in UV light irradiated mouse assessed as number of mouse bearing erythema at 140 mg/kg, after 4 hrs relative to control; assay type: ADME, organism-based; parameters: dose 140 mg/kg; settings: in vivo; procedure, shortened: as §2

Sequence of DNA gyrase subunit A (Q59556 whole entry): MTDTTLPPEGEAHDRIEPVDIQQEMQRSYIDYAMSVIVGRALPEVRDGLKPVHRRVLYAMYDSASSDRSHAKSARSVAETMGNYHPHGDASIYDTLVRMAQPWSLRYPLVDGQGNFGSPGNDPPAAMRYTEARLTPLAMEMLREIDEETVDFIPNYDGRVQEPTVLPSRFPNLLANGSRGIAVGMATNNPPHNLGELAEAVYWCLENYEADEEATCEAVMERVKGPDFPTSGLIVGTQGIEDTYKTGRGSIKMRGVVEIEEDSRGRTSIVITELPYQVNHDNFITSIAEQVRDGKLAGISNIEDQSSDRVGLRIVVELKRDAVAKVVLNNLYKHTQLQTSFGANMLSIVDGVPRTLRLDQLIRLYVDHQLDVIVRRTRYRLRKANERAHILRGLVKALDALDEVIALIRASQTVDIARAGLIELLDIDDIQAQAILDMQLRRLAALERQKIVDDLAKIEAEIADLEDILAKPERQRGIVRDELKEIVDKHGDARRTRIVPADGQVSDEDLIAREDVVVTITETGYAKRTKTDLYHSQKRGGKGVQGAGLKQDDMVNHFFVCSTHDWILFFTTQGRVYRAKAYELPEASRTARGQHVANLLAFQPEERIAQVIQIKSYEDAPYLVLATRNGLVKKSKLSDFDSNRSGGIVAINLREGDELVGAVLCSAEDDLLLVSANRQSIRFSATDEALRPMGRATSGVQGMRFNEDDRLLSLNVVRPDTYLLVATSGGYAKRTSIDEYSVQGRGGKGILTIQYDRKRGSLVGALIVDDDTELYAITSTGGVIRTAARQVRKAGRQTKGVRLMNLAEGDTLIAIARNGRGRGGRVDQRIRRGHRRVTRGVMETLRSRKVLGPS

Structure (SMILES): CC1COc2c(N3CCN(C(=O)c4ccco4)CC3)c(F)cc3c(=O)c(C(=O)O)cn1c23 (stereo unspecified)
- Activity (Mus musculus [1]): 0.29 mm
- Activity (Mus musculus [2]): Non-toxic
- Activity (Mus musculus [3]): Non-toxic
- Activity (Mus musculus [4]): Non-toxic
- MIC99 [5]: 3.53 µM (≈ 1.56 µg/mL)
- IC50 (DNA gyrase subunit A): > 113 µM
- Activity (Mus musculus [6]): 0.29 mm
- Activity (Mus musculus [7]): 0.3 mm
- Activity (Mus musculus [8]): Non-toxic
- Activity (Mus musculus [9]): Non-toxic
- Activity (Mus musculus [10]): 0.29 mm
- Activity (Mus musculus [11]): 0.29 mm
- MIC99 [12]: 7.09 µM (≈ 3.13 µg/mL)
- Activity (Mus musculus [13]): 0.3 mm

Structure (SMILES): CC1COc2c(N3CCn4cc(C(=O)O)nc4C3)c(F)cc3c(=O)c(C(=O)O)cn1c23 (stereo unspecified)
- MIC99 [5]: 29.2 µM (≈ 12.5 µg/mL)
- IC50 (Vero): > 146 µM
- MIC99 [12]: 0.91 µM (≈ 0.39 µg/mL)

Structure (SMILES): Cc1onc(-c2c(F)cccc2F)c1C(=O)N1CCN(c2c(F)c([N+](=O)[O-])c3c(=O)c(C(=O)O)cn4c3c2OCC4C)CC1 (stereo unspecified)
- MIC99 [5]: 1.27 µM (≈ 0.779 µg/mL)
- IC50 (Vero): 102 µM
- MIC99 [12]: 5.1 µM (≈ 3.13 µg/mL)

Structure (SMILES): Cc1onc(-c2c(F)cccc2F)c1C(=O)N1CCN(c2c(F)cc3c(=O)c(C(=O)O)cn4c3c2OCC4C)CC1 (stereo unspecified)
- MIC99 [5]: 44 µM (≈ 25 µg/mL)
- MIC99 [12]: 11 µM (≈ 6.25 µg/mL)

Structure (SMILES): CC1COc2c(N3CCn4cc(C(=O)O)nc4C3)c(F)c([N+](=O)[O-])c3c(=O)c(C(=O)O)cn1c23 (stereo unspecified)
- MIC99 [5]: 6.61 µM (≈ 3.13 µg/mL)
- Log10 cfu [14]: 6.08
- IC50 (Vero): 132 µM
- Log10 cfu [15]: 6.11
- MIC99 [12]: 0.19 µM (≈ 0.0899 µg/mL)

Structure (SMILES): CC1COc2c(N3CCC(n4c(=O)[nH]c5cc(Cl)ccc54)CC3)c(F)c([N+](=O)[O-])c3c(=O)c(C(=O)O)cn1c23 (stereo unspecified)
- MIC99 [5]: 1.39 µM (≈ 0.776 µg/mL)
- IC50 (Vero): 112 µM
- MIC99 [12]: 0.34 µM (≈ 0.19 µg/mL)

Structure (SMILES): COc1cc2c(cc1OC)CN(c1c(F)c([N+](=O)[O-])c3c(=O)c(C(=O)O)cn4c3c1OCC4C)CC2 (stereo unspecified)
- MIC99 [5]: 12.5 µM (≈ 6.25 µg/mL)
- IC50 (Vero): 62.5 µM
- MIC99 [12]: 1.56 µM (≈ 0.779 µg/mL)

Structure (SMILES): CC1COc2c(N3CCN(C)CC3)c(F)cc3c(=O)c(C(=O)O)cn1c23.Cl (stereo unspecified)
- Activity (Mus musculus [1]): 0.29 mm
- Activity (Mus musculus [6]): 0.35 mm
- Activity (Mus musculus [7]): 0.32 mm
- Activity (Mus musculus [10]): 0.29 mm
- Activity (Mus musculus [11]): 0.3 mm
- Activity (Mus musculus [13]): 0.35 mm

Structure (SMILES): CC1COc2c(N3CCc4ccccc4C3C(=O)NC(C)(C)C)c(F)c([N+](=O)[O-])c3c(=O)c(C(=O)O)cn1c23 (stereo unspecified)
- MIC99 [5]: 2.89 µM (≈ 1.56 µg/mL)
- IC50 (DNA gyrase subunit A): 92.8 µM
- IC50 (Vero): 116 µM
- MIC99 [12]: 1.45 µM (≈ 0.781 µg/mL)

Structure (SMILES): CC1COc2c(N3CCN(C(c4ccccc4)c4ccc(Cl)cc4)CC3)c(F)c([N+](=O)[O-])c3c(=O)c(C(=O)O)cn1c23 (stereo unspecified)
- Activity (Mus musculus [16]): Non-toxic
- Activity (Mus musculus [1]): 0.28 mm
- Activity (Mus musculus [2]): Non-toxic
- Activity (Mus musculus [3]): Non-toxic
- Activity (Mus musculus [4]): Non-toxic
- MIC99 [5]: 0.66 µM (≈ 0.391 µg/mL)
- IC50 (DNA gyrase subunit A): 16.9 µM
- Activity (Mus musculus [6]): 0.29 mm
- Activity (Mus musculus [7]): 0.28 mm
- Activity (Mus musculus [8]): Non-toxic
- IC50 (Vero): 105 µM
- Activity (Mus musculus [9]): Non-toxic
- Activity (Mus musculus [10]): 0.28 mm
- Activity (Mus musculus [11]): 0.29 mm
- MIC99 [12]: 2.63 µM (≈ 1.56 µg/mL)
- Activity (Mus musculus [13]): 0.31 mm

Structure (SMILES): CC1COc2c(N3CCSCC3)c(F)cc3c(=O)c(C(=O)O)cn1c23 (stereo unspecified)
- MIC99 [5]: 4.28 µM (≈ 1.56 µg/mL)
- IC50 (DNA gyrase subunit A): 110 µM
- IC50 (Vero): > 172 µM
- MIC99 [12]: 2.14 µM (≈ 0.78 µg/mL)

Structure (SMILES): CC1COc2c(N3CCc4ccccc4C3C(=O)NC(C)(C)C)c(F)cc3c(=O)c(C(=O)O)cn1c23 (stereo unspecified)
- MIC99 [5]: 50.7 µM (≈ 25 µg/mL)
- IC50 (Vero): 127 µM
- MIC99 [12]: 3.16 µM (≈ 1.56 µg/mL)

Structure (SMILES): CC1CN(c2c(F)c([N+](=O)[O-])c3c(=O)c(C(=O)O)cn4c3c2OCC4C)CC(C)O1 (stereo unspecified)
- MIC99 [5]: 1.85 µM (≈ 0.78 µg/mL)
- IC50 (DNA gyrase subunit A): > 119 µM
- IC50 (Vero): 148 µM
- MIC99 [12]: 1.85 µM (≈ 0.78 µg/mL)

Structure (SMILES): CC1COc2c(N3CCN(C)C(c4ccccc4)C3)c(F)cc3c(=O)c(C(=O)O)cn1c23 (stereo unspecified)
- MIC99 [5]: 114 µM (≈ 50 µg/mL)
- MIC99 [12]: 14.3 µM (≈ 6.25 µg/mL)

Structure (SMILES): CC1COc2c(N3CCC4(CC3)OCCO4)c(F)c(N)c3c(=O)c(C(=O)O)cn1c23 (stereo unspecified)
- MIC99 [5]: 11.2 µM (≈ 4.68 µg/mL)
- IC50 (Vero): > 149 µM
- MIC99 [12]: 3.72 µM (≈ 1.56 µg/mL)

Structure (SMILES): CC1COc2c(N3CCN(C(=O)C4COc5ccccc5O4)CC3)c(F)c([N+](=O)[O-])c3c(=O)c(C(=O)O)cn1c23 (stereo unspecified)
- MIC99 [5]: 11.3 µM (≈ 6.25 µg/mL)
- IC50 (Vero): 113 µM
- MIC99 [12]: 2.81 µM (≈ 1.56 µg/mL)

Structure (SMILES): COc1cc2c(cc1OC)CN(c1c(F)cc3c(=O)c(C(=O)O)cn4c3c1OCC4C)CC2 (stereo unspecified)
- MIC99 [5]: 13.8 µM (≈ 6.25 µg/mL)
- IC50 (Vero): > 138 µM
- MIC99 [12]: 1.72 µM (≈ 0.782 µg/mL)
